An excerpt weighted towards active compounds, which were near 1.4% of everything screened.
CSN deneddyl inh: inhibitors of human CSN-mediated cullin deneddylation; Q92905; Purified CSN, SCF-Nedd8-OG deneddylation, fluorescence polarization; inhibition, % at 12.5 µM; hit rate 0.38% among 360,000;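 active means pattern-corrected inhibition above about 35%, with an unprinted fluorescence ratio check between 0.5 and 1.5, limit read from the data, passing the limit was not always enough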;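 further: 0% = enzyme with substrate and 100% = substrate without enzyme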
Target sequence (Q92905 whole entry, looked up, one chain of several): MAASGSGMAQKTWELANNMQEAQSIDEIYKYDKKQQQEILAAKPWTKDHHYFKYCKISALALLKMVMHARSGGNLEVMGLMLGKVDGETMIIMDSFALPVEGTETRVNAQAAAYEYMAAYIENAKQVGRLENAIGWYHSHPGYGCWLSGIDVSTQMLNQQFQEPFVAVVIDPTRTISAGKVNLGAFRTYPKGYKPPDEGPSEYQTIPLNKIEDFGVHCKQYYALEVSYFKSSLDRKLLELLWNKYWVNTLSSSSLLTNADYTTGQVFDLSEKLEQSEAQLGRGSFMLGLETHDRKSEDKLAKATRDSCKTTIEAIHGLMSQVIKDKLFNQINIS
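Detection – fluorescence polarization · System – HEK293T-derived human Csn5 enzyme · Controls – substrate-only high control, full reaction low control · Timing – 90 min, room temperature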
HNF4A DNA FP: change in binding of human HNF4 alpha to DNA; hit rate 0.3% among 360,000; P41235; activity change, % at 10 µM; HNF4a-FITC DNA binding, fluorescence polarization, 1 h; in the data active means activity change above about 30%, passing the limit was not always enough
IDE act: IDE (human) activation, cell-based; HEK cells, FAbeta-B cleavage, fluorescence polarization; 0% vehicle, 100% cell-free pure enzyme wells; AID 493087; activation, % at 5.96 µM; hit rate 0.073% among 340,000;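 active means activation above the mean of all tested compounds plus 3 SD, set per screening campaign, cut at about 17% in these data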
TPT1 inhibitor: C. albicans TPT1 enzyme inhibition; inhibition, % at 5 µM; hit rate 0.81% among 300,000; recombinant caTPT1, FP RNA substrate dephosphorylation;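 active means inhibition above the mean of all tested compounds plus 3 SD, set per screening campaign, cut at about 24% in these data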;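 further: plate controls were DMSO alone for no effect and ferristatin control at 100 nM for full effect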
IDE inh: cellular human IDE inhibition; HEK cells, FAbetaB cleavage, fluorescence polarization; inhibition, % at 5.59 µM; hit rate 0.41% among 320,000;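 active means percent inhibition above the average of all tested compounds plus 3 SD, set per screening campaign, cut at about 16% in these data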;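 further: IDE supplied by intact live HEK cells; FP after avidin binding of uncleaved biotin substrate so inhibition keeps polarization high; 0% = DMSO wells and 100% = 60 µM reference IDE inhibitor Ii1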
caTPT1 confirm: TPT1 (C. albicans) inhibition, confirmation; shares compounds with TPT1 inhibitor; recombinant caTPT1, fluorescence polarization, RNase T1 coupled; inhibition, % at 5 µM; hit rate 74% among 2,400;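 active means inhibition above the primary screen limit, the mean inhibition of all tested compounds plus 3 SD, cut at about 25% in these data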
RNase T1 inh: counter-screen for TPT1 inhibitors: inhibitors of Aspergillus oryzae RNase T1 | shares compounds with TPT1 inhibitor | RNase T1 cleavage, fluorescence polarization, 1536-well | inhibition, % at 5 µM | hit rate 83% among 2,400;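 active means inhibition above the solvent-only control well mean plus 3 SD, limit set per screening run, cut at about 23% in these data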;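 further: plate controls were DMSO wells with enzyme for no effect and wells without RNase T1 for full effect; inhibitors block cleavage so intact labeled substrate keeps polarization high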
Target sequence (P00651 whole entry, looked up): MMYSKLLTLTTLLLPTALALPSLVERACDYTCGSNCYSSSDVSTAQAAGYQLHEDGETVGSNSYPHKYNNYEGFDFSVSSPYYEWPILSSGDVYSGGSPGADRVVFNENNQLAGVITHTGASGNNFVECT
* marks the source's active call; other numbers are inactive results; . = not tested or not shown; + = active, no number.

SMILES	CSN deneddyl inh	HNF4A DNA FP	IDE act	TPT1 inhibitor	IDE inh	caTPT1 confirm	RNase T1 inh
CCC(C(=O)Nc1c(C)cccc1C)n1c(-c2ccc(=O)[nH]c2)nc2ccccc21 (stereo not drawn)	-6	3	.	.	.	.	.
COc1cc(CNC(=O)c2cc(-c3cc(Cl)ccc3C)n[nH]2)cc(OC)c1	1	0	.	.	.	.	.
CCOc1ccc(-c2ccc(C3=CC(=O)C[C@H](c4ccc(F)cc4)C3)cc2)cc1	-1	1	.	.	.	.	.
CCCCn1nnnc1C(c1ccccc1)N1CCN(c2ncc(C(F)(F)F)cc2Cl)CC1 (stereo not drawn)	-12	-3	.	.	.	.	.
O=C1S/C(=C/c2ccc(N3CCOCC3)o2)C(=O)N1Cc1ccc(F)cc1	132	187	-41	136*	9	163*	162*
COC(=O)[C@]12CCCCC=C1N(CCc1ccc(OC)c(OC)c1)C(=O)[C@H](CC(=O)NCC1CCCCC1)C2	1	-6	.	.	.	.	.
CC(C)CSC1=NSC2=NC(=O)/C(=C\c3ccccc3)C(=N)N12	-6	-1	4	5	2	.	.
Cc1cc(C)n(CC(O)Cn2c(C)c(C)c3ccccc32)n1 (stereo not drawn)	28	13	-2	46*	11	5	10
CC1=Nc2ccccc2/C1=C\c1nc(-c2ccccc2)oc1O	16	28	-1	80*	3	99*	108*
O=C(NN1C(=O)/C(=C/C=C/c2ccco2)SC1=S)c1ccccc1O	74	-22	-1	71*	-4	49*	50*
Cc1c(-n2cc(C(=O)c3cc(Br)ccc3O)cc(C#N)c2=O)c(=O)n(-c2ccccc2)n1C	15	17	-14	37*	14	24*	32*
O=C(c1cc2ccccc2oc1=O)N(Cc1cccs1)Cc1cccs1	-1	-3	3	3	-3	.	.
Cc1csc(Nc2ccccc2)n1	4	2	7	+	2	3	9
CCN(CC)CCCOc1ccc(Cl)c(Cl)c1	0	-1	5	134*	6	9	15
NC(=O)c1c(NC(=O)C2COc3ccccc3O2)sc2c1CCN(Cc1ccccc1)C2 (stereo not drawn)	29	57	2	67*	1	70*	85*
O=C(O)c1cccc(Cn2c(Cl)c(/C=N/Nc3ccccc3)sc2=O)c1	11	12	-7	48*	1	65*	79*
COc1cccc(-n2c(SCC(N)=O)nc3ccccc3c2=O)c1	20	30	5	40*	-2	60*	75*
Cc1ccc(-n2c(SCC(=O)N3CCCc4ccccc43)nnc2-c2cccnc2)c(C)c1	7	9	-4	10	-1	.	.
Nc1c(C(=O)N/N=C/c2ccccc2Cl)oc2nc(-c3ccccc3)cc(-c3ccco3)c12	2	64	.	72*	12	92*	95*
CN1CCN(C(=O)c2ccc(-c3cnc4cccnn34)cc2)CC1	1	-1	.	.	.	.	.
COC(=O)C[C@@H]1CC[C@@H](NC(C)=O)[C@@H](CO)O1	-1	0	.	.	.	.	.
COC(=O)/C(C#N)=C/c1ccc(OC(=O)c2ccccn2)cc1	5	45*	-3	27*	0	19	26*
C=CC(C)N1C(=O)S/C(=C\c2ccc(N3CCOCC3)cc2C)C1=O (stereo not drawn)	7	17	-5	32*	9	57*	64*
Cc1nc(C(=O)N2CCC(n3nccc3NC(=O)Nc3ccccc3Cl)CC2)cs1	0	1	4	2	-2	.	.
COCCn1ccc2c(OCC(=O)Nc3cccc(NC(C)=O)c3)cccc2c1=O	0	-1	2	0	5	.	.
SMILES	CSN deneddyl inh	HNF4A DNA FP	IDE act	TPT1 inhibitor	IDE inh	caTPT1 confirm	RNase T1 inh
COC(=O)Cn1c(CN2CCN(c3ccc(F)cc3)CC2)nc2c1c(=O)n(C)c(=O)n2C	-4	1	0	90*	0	1	8
COc1ccc(NS(=O)(=O)c2ccc(F)c(F)c2F)cc1S(=O)(=O)N1CCOCC1	-4	0	1	.	1	.	.
Cc1ccc(N2CC(C(=O)NCCC3=CCCCC3)CC2=O)cc1 (stereo not drawn)	29	0	4	4	-2	.	.
CC(=O)NC(c1ccco1)c1cc(Cl)c2ccc(Cl)nc2c1O (stereo not drawn)	-1	5	1	.	-2	.	.
Cc1[nH]c2ccccc2c1/C=N/NC(=S)NC(C)C	11	15	5	25*	-1	39*	45*
CCCCNC(=O)c1cnc(Cc2c[nH]c3ccccc23)c(I)c1	14	0	.	.	.	.	.
CCc1ccc(Nc2n[n+](-c3ccccc3)c(-c3ccc(OCc4ccccc4)cc3)s2)cc1	7	-5	-2	-1	1	.	.
CCC1CN(C(=O)NCc2ccc(C)cc2)c2cc(Cl)ccc2O1 (stereo not drawn)	1	4	2	.	.	.	.
COC(=O)c1ccnc(/C=N/O)c1	4	0	6	50*	-2	7	7
CCC(C(=O)NC(C)(C)C)n1c(-c2ccc3c(c2)OCO3)nc2ccccc21 (stereo not drawn)	1	-2	.	.	.	.	.
Cc1cc(C)c2cc(C(=O)Nc3ccccc3)[nH]c2c1	0	-1	0	0	-7	.	.
CCN(CC)c1ccc(/C=C2\NC(=O)NC2=O)cc1	3	6	1	27*	8	36*	50*
O=C1NC(=S)N/C1=C/c1cccc([N+](=O)[O-])c1O	1	3	4	5	0	.	.
O=C(Nc1ccc(F)cc1)C(CCc1ccccc1)N1CCN(c2ccncc2)CC1 (stereo not drawn)	-1	1	.	.	.	.	.
Cc1ccc(S(=O)(=O)Nc2ccccc2OC(C(=O)OC(C)(C)C)C(=O)OC(C)(C)C)cc1	2	-3	.	.	.	.	.
CCN1CCN(c2c(/C=C3\SC(=S)N(Cc4ccco4)C3=O)c(C)c(C#N)c(=O)n2C)CC1	141	137	-62	161*	66*	181*	172*
CN(C)/N=C/C=C1\CC/C(=C\c2ccc(Br)cc2)C1=O	22	29	-4	77*	3	55*	66*
COc1cc(/C=C(\C#N)c2nc(-c3cc4ccccc4oc3=O)cs2)ccc1O	28	41	-3	38*	0	52*	58*
COC(=O)[C@]12CCCCC=C1N(CCC1=CCCCC1)C(=O)[C@H](CC(=O)N1CCCCC1)C2	0	0	.	.	.	.	.

Screening results from PubChem BioAssay.
